Results collected from several papers.
Each line is one published result; the experiments were not run side by side.
ABL1 phosphorylated: Tyrosine-protein kinase ABL1, phosphorylated (ABL1, Homo sapiens, UniProt P00519)
ABL1: Tyrosine-protein kinase ABL1 (ABL1, Homo sapiens, UniProt P00519)

Compound	target	observed	action	technique	concentration	endpoint	result
Cc1ccc(NC(=O)c2ccnc(C(F)(F)F)c2)cc1-c1cc(OCCO)nc(N2CCOCC2)c1	Tyrosine-protein kinase ABL1 (ABL1, Homo sapiens, UniProt P00519, Y253F)	binding	–	–	1 µM	remaining binding	100%
CO[C@@H]1[C@H](N(C)C(=O)c2ccccc2)C[C@H]2O[C@]1(C)n1c3ccccc3c3c4c(c5c6ccccc6n2c5c31)C(=O)NC4	Tyrosine-protein kinase ABL1, phosphorylated (ABL1, Homo sapiens, UniProt P00519, M351T)	enzyme activity	inhibitor	–	1 µM	inhibition	13%
C1=C/COCc2cc(ccc2OCCN2CCCC2)Nc2nccc(n2)-c2cccc(c2)COC/1	Tyrosine-protein kinase ABL1 (ABL1, Homo sapiens, UniProt P00519, Q252H)	binding	–	–	0.1 µM	remaining binding	15%
CN1CCN(C(=O)c2ccc(NC(=O)Nc3ccc(N(C)c4ccnc(Nc5ccc(CS(C)(=O)=O)cc5)n4)cc3)cc2)CC1	Tyrosine-protein kinase ABL1, non-phosphorylated (ABL1, Homo sapiens, UniProt P00519)	binding	–	competition with immobilised ligand	1 µM	remaining binding	9%
N#Cc1ccc(NC(=O)Nc2ccccc2)cc1	ABL1 phosphorylated	cell-free assay	–	competition with immobilised ligand	25 µM	remaining binding	96%
COc1ccc2oc(-c3ccc4nc(N)oc4c3)c/c(=N\c3ccccc3NC(=O)CCN)c2c1	Tyrosine-protein kinase ABL1 (ABL1, Homo sapiens, UniProt P00519, M351T)	cell-free assay	–	–	1 µM	remaining signal	100%
[2H]c1cc(C)c(NC(=O)c2cnc(Nc3cc(N4CCCCC4)nc(C)n3)s2)c(Cl)c1	ABL1	enzyme activity	inhibitor	–	10 nM	inhibition	> 90%
CCCCC(=O)Nc1ccc(-c2ccc3ncn(CCC)c(=O)c3c2)cn1	ABL1 phosphorylated	binding	–	competition with immobilised ligand	0.5 µM	remaining binding	93%
Cc1nc(Nc2ncc(C(=O)Nc3c(C)cccc3Cl)s2)cc(N2CCCCC2)n1	ABL1	enzyme activity	inhibitor	–	1 nM	inhibition	65%
CC#CC(=O)N1CCC[C@H]1c1nc(-c2ccc(C(=O)Nc3ccccn3)cc2)c2c(N)nccn12	Tyrosine-protein kinase ABL1, non-phosphorylated (ABL1, Homo sapiens, UniProt P00519, T315I)	enzyme activity	inhibitor	–	1 µM	inhibition	19%
[2H]c1cc(C)c(NC(=O)c2cnc(Nc3cc(N4CC[C@@H](N)C4)nc(C)n3)s2)c(Cl)c1	ABL1	enzyme activity	inhibitor	–	1 nM	inhibition	86%
C=CC(=O)N1CCC([C@@H]2CCNc3c(C(N)=O)c(-c4ccc(Oc5ccccc5)cc4)nn32)CC1	Tyrosine-protein kinase ABL1, phosphorylated (ABL1, Homo sapiens, UniProt P00519, Q252H)	enzyme activity	inhibitor	–	1 µM	inhibition	32%
[2H]c1cc(C)c(NC(=O)c2cnc(Nc3cc(N4CC[C@@H](O)C4)nc(C)n3)s2)c(Cl)c1	ABL1	enzyme activity	inhibitor	–	1 nM	inhibition	87%
COc1ccc2[nH]c3c4[nH]c5ccc(OC)cc5c4c4c(c3c2c1)C(=O)NC4=O	Tyrosine-protein kinase ABL1 (ABL1, Homo sapiens, UniProt P00519, F317I)	binding	–	–	1 µM	remaining binding	87%
Cc1nc(Nc2ncc(C(=O)Nc3c(C)cccc3Cl)s2)cc(N2CC[C@H](N)C2)n1	ABL1	enzyme activity	inhibitor	–	1 nM	inhibition	92%
C[C@H]1CC[C@H](n2c3cnccc3c3cnc(Nc4ccc5c(n4)CCN(C(=O)CO)C5)nc32)CC1	ABL1 phosphorylated	binding	–	competition with immobilised ligand	1 µM	remaining binding	100%
